Screening data as filed in PubChem BioAssay.
TDP2 inh: TDP2 (human) inhibition, absorbance primary screen | O95551 | recombinant TDP2, T5PNP hydrolysis, p-nitrophenol absorbance 415 nm | inhibition, % at 12.8 µM | actives 0.34% (n = 370,000);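 active means inhibition above the mean of all tested compounds plus 3 SD, set per campaign, cut at about 25% in these data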;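 further: 0% = DMSO with enzyme and 100% = buffer with substrate but no TDP2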
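Material: recombinant human TDP2; quantity: TDP2 enzyme at 120 nM final; medium: Tris-HCl pH 7.5 with MgCl2; compound: single concentration, 12.8 µM nominal, with 1% DMSO; incubation: 2 h enzyme incubation at 37 °C; signal: epi absorbance; measure: percent inhibition; benchmarks: high control without enzyme, low control DMSO plus TDP2; repeats: singlicate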
PAD4 FP inh: PAD4 (human) enzyme inhibition. actives 0.41% (n = 330,000). AID 485272. inhibition, % at 6.36 µM. Q9UM07. recombinant PAD4, RCA probe fluorescence polarization;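 active means percent inhibition above a cutoff equal to the mean of all tested compounds plus 3 SD, cut at about 15% in these data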;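 further: 0% = PAD4 with RCA probe and DMSO and 100% = probe without PAD4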
Fh CTSL1 inh: blocks F. hepatica cathepsin L1 in PFM18AAP counter-screen. recombinant F. hepatica cathepsin L1, Z-Leu-Arg-MCA fluorescence. inhibition, % at 5.96 µM. actives 0.49% (n = 300,000). AID 1906;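 active means inhibition above the mean of all tested compounds plus 3 SD, set per screening campaign, cut at about 17% in these data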;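 further: 0% = plate median of test compound wells and 100% = 1 µM Z-Phe-Ala-diazomethylketone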
PRMT1 inh: PRMT1 (human) inhibition, primary screen; Q99873; recombinant PRMT1, activity-based probe fluorescence polarization; inhibition, % at 2.79 µM; actives 1.3% (n = 370,000);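 active means inhibition above about 21% made by adding two undisclosed values, limit read from the data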
Target sequence (Q99873 whole entry, looked up): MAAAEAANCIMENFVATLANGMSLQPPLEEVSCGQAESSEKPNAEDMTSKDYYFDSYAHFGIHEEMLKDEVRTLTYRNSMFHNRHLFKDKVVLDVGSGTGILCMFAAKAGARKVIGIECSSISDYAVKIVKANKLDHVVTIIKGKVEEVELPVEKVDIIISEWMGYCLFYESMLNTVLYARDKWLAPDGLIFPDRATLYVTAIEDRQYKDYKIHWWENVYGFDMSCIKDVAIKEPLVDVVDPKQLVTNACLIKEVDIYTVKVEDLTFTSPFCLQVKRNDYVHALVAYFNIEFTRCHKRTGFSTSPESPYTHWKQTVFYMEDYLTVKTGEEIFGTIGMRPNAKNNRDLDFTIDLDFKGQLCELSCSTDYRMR
GSTO1 counter: blocks human GSTO1 in RBBP9 counter-screen | AID 1974 | P78417 | actives 1.1% (n = 300,000) | recombinant GSTO1, activity-based probe fluorescence polarization | inhibition, % at 5.96 µM;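 active means inhibition above the campaign mean inhibition plus 3 SD, cut at about 35% in these data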;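 further: 0% = GSTO1-1 with DMSO and 100% = wells lacking GSTO1-1 enzyme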
Target sequence (P78417 whole entry, looked up): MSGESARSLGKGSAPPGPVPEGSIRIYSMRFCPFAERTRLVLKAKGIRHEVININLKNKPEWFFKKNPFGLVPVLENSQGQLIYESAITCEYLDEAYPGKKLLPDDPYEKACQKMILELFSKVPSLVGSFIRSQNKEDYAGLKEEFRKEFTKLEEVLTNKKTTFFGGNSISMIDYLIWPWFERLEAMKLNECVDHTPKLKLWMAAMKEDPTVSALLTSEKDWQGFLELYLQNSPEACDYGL
PRMT1 inh conf: PRMT1 (human) inhibition, FP confirmation. AID 687036. inhibition, % at 2.79 µM. actives 42% (n = 3,300). shares compounds with PRMT1 inh. recombinant His-PRMT1, activity-based probe fluorescence polarization;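 active means mean inhibition across replicates above the hit cutoff derived for the earlier primary screen, cut at about 22% in these data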
Active calls of the source: *; / = no result shown. A selection: hits, their analogues and other compounds. The true share with any hit is near 2.5%.

SMILES	TDP2 inh	PAD4 FP inh	Fh CTSL1 inh	PRMT1 inh	GSTO1 counter	PRMT1 inh conf
CN1C[C@H](CNC(=O)OCc2ccccc2)C[C@@H]2c3cccc4c3c(cn4C)C[C@H]21	0	2	0	39*	3	7
COc1ccc(OC)c(N2C(=O)/C(=C/c3ccco3)C(=O)NC2=S)c1	/	-4	6	/	-2	/
Cc1cc(/C=C2\C(=O)NC(=O)N(Cc3ccco3)C2=O)c(C)n1-c1ccc(O)cc1	0	-4	-3	29*	-7	-5
O=P(Nc1ccccc1)(Nc1ccccc1)Oc1ccccc1	1	-4	5	-1	0	/
Cc1ccc2cc(C=C(C#N)C#N)c(Cl)nc2c1	18	-5	-1	52*	24	22*
COc1ccc(OC)c(N2C(=O)NC(=O)/C(=C/c3ccc([N+](=O)[O-])s3)C2=O)c1	15	-11	4	28*	24	58*
O=C(CCCc1ccc(N(CCCl)CCCl)cc1)NCc1ccccc1	-6	/	/	1	/	/
O=C1NC(=O)N(Cc2ccccc2)C(=O)/C1=C/N1CCCc2ccccc21	-3	-1	0	28*	33	-8
Cc1ccc2n1Cc1cnnn1-c1ccccc1-2	10	/	/	-1	/	/
CN1C(=O)/C(=C/C=C/c2ccco2)C(=O)NC1=S	11	-13	2	40*	17	57*
NC(Cc1ccc(N(CCCl)CCCl)cc1)C(=O)O (centres undefined)	4	/	/	2	/	/
Cc1cc(N2CCCC2)ccc1C=C(C#N)C#N	-4	1	0	3	6	/
CCOC(=O)c1c(/N=C/c2c(O)n(-c3ccc(F)cc3)c(=S)[nH]c2=O)sc2c1CCCC2	1	2	-3	27*	2	-8
COc1cc(C2c3cc4c(c(O)c3CC3COC(=O)C32)OCO4)cc(OC)c1OC (centres undefined)	3	/	/	1	/	/
O=C1CC(N2CCC(n3c(=O)[nH]c4ccccc43)CC2)C(=O)N1c1ccc(F)cc1 (centres undefined)	-17	0	3	45*	-10	3
CCN1C[C@]2(COC)CC[C@H](O)[C@]34C1[C@](O)([C@@H](OC)[C@H]23)[C@@]1(O)C[C@H](OC)[C@H]2C[C@@H]4[C@@H]1[C@H]2OC	11	-1	5	0	-1	/
COc1ccc2c(c1)C13CCN4CC5=CCOC6CC(=O)N2C1C6C5CC43 (centres undefined)	0	/	/	-3	/	/
COc1ccccc1N1C(=O)NC(=O)/C(=C/c2ccc3c(c2)Cc2ccccc2-3)C1=O	-4	-4	-5	8	13	/
Cn1cccc1/C=C1\C(=O)NC(=O)N(Cc2ccco2)C1=O	12	/	/	31*	/	22*
CC/C(=N\NC(=S)Nc1ccccc1)c1c(O)[nH]c(=O)[nH]c1=O	21	-2	1	45*	-1	46*
COc1ccccc1C1C([N+](=O)[O-])=C(N)Oc2c1c(=O)oc1ccccc21 (centres undefined)	-4	-1	4	4	-7	/
CN1C(=O)C(=Cc2cn(CC#N)c3ccccc23)C(=O)N(C)C1=O	-2	/	/	32*	/	11
CN1CCN(c2cccc3c2C(=O)c2ccccc2C3=O)CC1	-12	/	/	13	/	/
Cc1cc(N2CCNC[C@H]2C)ccc1N1CC[C@H](O)C1	-1	/	/	41*	/	-2
Cc1cc(/C=C2\C(=O)NC(=O)N(Cc3ccccc3)C2=O)c(C)n1-c1ccc(Cl)c(C(=O)O)c1	10	-1	-4	28*	18	12
SMILES	TDP2 inh	PAD4 FP inh	Fh CTSL1 inh	PRMT1 inh	GSTO1 counter	PRMT1 inh conf
CCOC(=O)CC[C@@H]1CC[C@]2(CCCN(Cc3cccnc3)C2)O1	9	/	/	1	/	/
COc1ccc(/C=C2/C(=O)NC(=O)N(Cc3ccco3)C2=O)cc1	/	-4	3	/	23	/
CCOC(=O)c1c(/N=C/c2c(O)n(-c3ccccc3F)c(=S)[nH]c2=O)sc2c1CCCC2	4	-8	1	42*	-44	15
[Cl][Pt+2][Cl].[NH-]C1CCCCC1[NH-] (centres undefined)	5	2	40*	47*	6	8
Cc1nn(CCC#N)c2c1P(=S)(N1CCCC1)OC(c1ccc(F)cc1)=N2 (centres undefined)	9	0	0	77*	6	44*
Cc1cccc(N2C(=O)NC(=O)/C(=C\C=C\c3ccco3)C2=O)c1	-1	-7	0	36*	-2	1
C[C@]12CCC3C(CC[C@H]4C[C@@H](O)CC[C@]34C)C1C[C@@H](Br)[C@H]2O (some centres undefined)	6	-3	/	2	/	/
CCCCN1C(=O)/C(=C/c2ccc(N3CCCCCC3)cc2)C(=O)NC1=S	/	-15	-3	/	-8	/
O=P(Nc1ccccc1)(Oc1ccccc1)Oc1ccccc1	-14	6	5	82*	0	2
COCCOC(=O)c1c(N)n(Cc2ccco2)c2nc3ccccc3nc12	11	-20	4	30*	21	11
CCN(CC)c1ccc(C=C2C(=O)NC(=S)NC2=O)cc1	7	0	-3	10	2	/
Cc1ccc(/C=C2\C(=O)NC(=S)N(c3cccc(F)c3)C2=O)o1	13	-18	-4	29*	1	57*
O=C1NC(=O)N(Cc2ccco2)C(=O)/C1=C/C=C/c1ccco1	1	-6	-1	61*	28	13
CN1C(=O)C(=Cc2cn(CC(=O)N3CCCC3)c3ccccc23)C(=O)N(C)C1=O	-10	-3	-3	32*	11	-4
CCOC(=O)C1SC2(C(F)F)CC1(O)c1c(c(OC)c3occc3c1OC)O2 (centres undefined)	-18	1	2	29*	5	15
Cc1ccc(OCCn2cccc2/C=C2/C(=O)NC(=O)N(Cc3ccco3)C2=O)cc1	20	-7	0	32*	6	12
Cc1ccc(-n2c(C)cc(/C=C3/C(=O)NC(=O)N(Cc4ccco4)C3=O)c2C)cc1	0	-4	0	17	7	/
CCc1cc(=O)oc2cc(C)cc(OCC(=O)N3CCC(C(=O)O)(c4ccccc4)CC3)c12	10	-3	5	5	-2	/
O=C1NC(=O)N(Cc2ccccc2)C(=O)/C1=C\C=C\c1ccco1	-20	-12	4	36*	11	1
Brc1ccc2[nH]cc(C=NN3CCCCCC3)c2c1	2	/	/	-1	/	/
Cc1c(C(=O)N2CCC3(CC2)OCCO3)oc2ccc(S(=O)(=O)N3CCCCC3)cc12	0	-2	-7	-3	-33	/
